Dynein cargo inh – blocks dynein driven cargo transport along microtubules. 3617.4 mouse cells, GR-EGFP nuclear translocation imaging; test concentration mostly 20 µM; stimulated with dexamethasone, 1 µM; stronger effect = lower value. z-score, hits read low. actives 0.47% (n = 220,000). AID 1381;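 active = plate z-score of nuclear minus cytoplasmic receptor signal below a set negative limit, without overly bright fluorescence or cell loss, cut at about -3.5 in these data, passing the limit was not always enough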;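 also: z-score of nuclear minus cytoplasmic ring GR-EGFP intensity difference per well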
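Buffer or medium: Induction medium lacking tetracycline, stripped serum | Also added: Dexamethasone agonist, 1.0 µM final, for 30 min | Timing: 48 h induction, 1 h compound, 30 min dex at 37 °C | Detection: Formaldehyde fixation, Hoechst nuclear stain, 10x automated fluorescence imaging | Measure: Nuclear versus cytoplasmic GR-EGFP signal, averaged per well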
HCT116 bCat-KO – beta-catenin-lacking colon tumor cell growth suppression; HCT116 beta-catenin knockout viability, CellTiter-Glo, 60 h; stronger effect = lower value; viability, % at 10 µM; actives 1.5% (n = 140,000); AID 818;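 active = viability at or under a set limit, the compound median less 4 SD, cut at about 6% in these data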;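 also: 0% = Hyamine 1622 control at 20 µM and 100% = untreated cell control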
PTEN del growth – suppresses growth of cells with PTEN deletion; HCT116 PTEN-null viability, CellTiter-Glo, 60 h; stronger effect = lower value; viability, % at 10 µM; actives 1.2% (n = 140,000);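 active = viability at or below a set limit, 4 SD under the median of all tested compounds, cut at about 3.7% in these data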;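 also: PTEN knockout HCT116 line with beta catenin targeted HCT116 as companion control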
Lmaj promast – inhibitors of Leishmania major promastigote growth | Leishmania major promastigotes, resazurin fluorescence viability | inhibition, % at 10 µM | actives 9% (n = 200,000) | AID 1063; in the data active = inhibition above about 50%;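 also: promastigotes grown with compound for 44 hours at 28 °C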
Autophagy HCS – modulators of autophagy; MEF GFP-LC3 puncta imaging; test concentration mostly 10 µM; calls only at 10 µM (by protocol); actives 0.98% (n = 190,000);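 active = percentage of spot-positive cells more than 3 SD above its plate mean, without a fluorescence outlier flag or 80% toxicity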;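 also: spot-positive cell cutoff set from DMSO-treated cells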
Active calls of the source: *; i = inactive; . = not tested or not shown; + = active, no number. A selection: hits, their analogues and other compounds. The true share with any hit is near 9.2%.

SMILES | Dynein cargo inh | HCT116 bCat-KO | PTEN del growth | Lmaj promast | Autophagy HCS
CS(=O)(=O)N1CCN(c2ccccc2NC(=O)c2ccc([N+](=O)[O-])o2)CC1 | -0.27 | . | . | 100* | i
CN1CCc2c(c3ccccc3n2Cc2ccccc2)C1 | 1.2 | 67 | 63 | 100* | i
OCc1ccccc1N=c1ssnc1Cl | 0.066 | 101 | 94 | -1 | i
COC(=O)CNC(c1ccccc1)c1cc(Br)ccc1NC(=O)CCN1CCOCC1 (centres undefined) | -2.6 | 86 | 83 | 100* | i
CC(C)CC(C(=O)NC(C)(C)C)N(Cc1cccs1)C(=O)c1snc(C(N)=O)c1N (centres undefined) | -0.86 | . | . | 12 | i
c1ccc(-c2noc(CSc3nnc(Cc4cccs4)n3-c3ccccc3)n2)cc1 | -0.58 | 104 | 94 | 65* | i
N#C/C(=C/c1ccco1)c1nc2ccccc2s1 | 0.18 | 75 | 74 | 57* | i
COc1ccc(S(=O)(=O)c2ccc(OC)cc2)cc1 | -0.9 | 102 | 106 | -7 | i
O=C(COC(=O)c1cc2ccccc2oc1=O)Nc1cccc(S(=O)(=O)N2CCCCCC2)c1 | -0.34 | 96 | 91 | -6 | i
COc1ccc(NS(=O)(=O)c2ccc(N3CC(O)=C(c4ccccc4)C3=N)cc2)cc1 | -0.17 | . | . | . | .
COc1ccccc1NS(=O)(=O)c1cc(NC(=O)c2cccs2)ccc1N1CCCC1 | -1.1 | 77 | 80 | 94* | i
CCCN(CC1CC1)C(=O)COC(=O)c1[nH]c(C)c(C(=O)OCC)c1C | -1.1 | 92 | 89 | 80* | i
COc1cc([C@H]2c3[nH]c4ccccc4c3C[C@H]3C(=O)N4[C@@H](c5cc(OC)c(OC)c(OC)c5)c5[nH]c6ccccc6c5C[C@H]4C(=O)N23)cc(OC)c1OC | 0.73 | 3.0* | 1.8* | -4 | i
CCn1c(=O)n(CC)c2cc(N)ccc21 | -0.85 | . | . | -4 | i
CO/N=C/c1ccc(N2CCCC2)c([N+](=O)[O-])c1 | -0.46 | . | . | 10 | i
COc1cccc(Nc2nc(-c3cccs3)nc3ccccc23)c1 | 1.7 | 59 | 59 | 99* | i
O=C(NCc1ccco1)C(=O)NCC1OCCN1S(=O)(=O)c1cc(F)ccc1F (centres undefined) | 0.65 | . | . | . | .
CCCn1c(N2CCN(C(=O)Nc3ccc(Cl)cc3)CC2)nc2ccccc21 | -0.41 | . | . | 13 | i
COc1ccc(NC(=O)c2cccc(S(=O)(=O)N3CCc4ccccc43)c2)cn1 | -0.2 | . | . | 94* | i
O=C(NCc1ccc(Cl)cc1)C(=O)NCC(c1cccnc1)N1CCN(c2ccc(F)cc2)CC1 (centres undefined) | 0.37 | . | . | 94* | i
CCN1CCN(c2ccc(S(=O)(=O)N(CC)CC)cc2[N+](=O)[O-])CC1 | -0.88 | 95 | 91 | 95* | i
CCOC(=O)CSc1nc(Nc2ccc3c(c2)OCO3)c2ccccc2n1 | 2.3 | 91 | 91 | 56* | i
CCNC(=O)/C=C1\NC(C)(C)Cc2c1ccc1ccccc21 | -1.3 | 83 | 77 | 100* | i
O=C(N/N=C\c1ccc[nH]1)C1COc2ccccc2O1 (centres undefined) | 0.63 | . | . | . | .
CC1(C)Cc2c(cnn2-c2ccccc2)-c2c1c1ccccc1n2CC(O)CCl (centres undefined) | -0.19 | 72 | 66 | 100* | i
SMILES | Dynein cargo inh | HCT116 bCat-KO | PTEN del growth | Lmaj promast | Autophagy HCS
CCCCN(CC)S(=O)(=O)N1CCC(C(=O)NCc2ccc(F)cc2)CC1 | 2.2 | 74 | 75 | -3 | i
Cn1c(=O)n(C)c2cc(/C=N/NC(N)=S)ccc21 | 0.52 | . | . | 0 | i
COC(=O)c1ccc(-c2ccco2)n1Cc1nc(-c2ccc(OC)c(OC)c2)oc1C | -0.98 | 43 | 48 | 66* | i
Cc1ccc(N(CC(O)CN2CCCCC2)S(=O)(=O)c2ccccc2[N+](=O)[O-])cc1 (centres undefined) | -0.024 | . | . | 99* | i
CCCn1c(CNc2ccc(Br)cc2)nc2ccccc21 | 1.2 | 55 | 64 | 97* | .
CCNc1c(NCC)c(=O)c1=O | -0.96 | . | . | . | .
O=C(NCCC1=CCCCC1)C(=O)NCC(c1ccco1)N1CCN(c2ccc(F)cc2)CC1 (centres undefined) | -0.69 | 82 | 76 | 80* | i
COc1ccccc1N1CCN(C(=O)CCN2C(=O)c3cccc4cccc(c34)C2=O)CC1 | -0.31 | . | . | -4 | i
